Test results as given in ChEMBL document CHEMBL1136201, “Synthesis and binding selectivity of 7- and 15-decylbenzolactone-V8 for the C1 domains of protein kinase C isozymes” (Bioorg Med Chem Lett, 2003).

Columns and labels:
[1] = target: T1, Protein kinase C eta type (Homo sapiens, UniProt P24723); test: Displacement of [3H]PDBu from protein kinase C eta-C1A domain
Summary of the method: (§1)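 Synthetic C1 peptides of about 50 amino acids, used as surrogates for the PKC C1 domains, were incubated with [3H]phorbol 12,13-dibutyrate (PDBu). Competitor was assessed by inhibition of specific [3H]PDBu binding. […] Values are given with standard deviation from at least two separate experiments.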

[2] = target: T2, Protein kinase C delta type (Homo sapiens, UniProt Q05655); test: Displacement of [3H]PDBu from protein kinase C Delta-C1A domain; summary of the method: as §1
[3] = target: Protein kinase C theta type (Homo sapiens, UniProt Q04759); test: Displacement of [3H]PDBu from protein kinase C Theta-C1B domain; summary of the method: as §1
[4] = target: T3, Protein kinase C epsilon type (Homo sapiens, UniProt Q02156); test: Displacement of [3H]-PDBu from protein kinase C epsilon-C1B domain; summary of the method: as §1
T3 sequence (Q02156 whole entry): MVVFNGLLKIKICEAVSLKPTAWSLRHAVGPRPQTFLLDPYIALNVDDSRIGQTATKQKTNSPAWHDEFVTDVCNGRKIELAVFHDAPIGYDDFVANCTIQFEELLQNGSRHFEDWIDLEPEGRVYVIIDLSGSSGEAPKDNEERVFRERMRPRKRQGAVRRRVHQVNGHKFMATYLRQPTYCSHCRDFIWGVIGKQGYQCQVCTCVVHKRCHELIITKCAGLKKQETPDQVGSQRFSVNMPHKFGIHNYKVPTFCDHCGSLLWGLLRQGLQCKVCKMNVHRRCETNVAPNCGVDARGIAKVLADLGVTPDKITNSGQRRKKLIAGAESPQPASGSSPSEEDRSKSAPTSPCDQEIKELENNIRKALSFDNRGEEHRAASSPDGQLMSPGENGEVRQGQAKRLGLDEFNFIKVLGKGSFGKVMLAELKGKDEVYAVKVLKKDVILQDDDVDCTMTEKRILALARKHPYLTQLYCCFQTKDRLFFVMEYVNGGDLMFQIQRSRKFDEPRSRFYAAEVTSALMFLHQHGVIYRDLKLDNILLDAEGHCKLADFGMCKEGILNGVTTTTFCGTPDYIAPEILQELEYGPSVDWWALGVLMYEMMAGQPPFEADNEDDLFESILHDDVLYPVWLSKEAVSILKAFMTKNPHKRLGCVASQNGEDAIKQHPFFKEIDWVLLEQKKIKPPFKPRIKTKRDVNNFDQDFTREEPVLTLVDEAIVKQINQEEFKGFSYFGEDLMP

[5] = target: T4, Protein kinase C alpha type (Homo sapiens, UniProt P17252); test: Displacement of [3H]PDBu from protein kinase C Alpha-C1A domain; summary of the method: as §1
[6] = target: T3, Protein kinase C epsilon type; test: Displacement of [3H]-PDBu from protein kinase C epsilon-C1A domain; summary of the method: as §1
[7] = target: T5, Protein kinase C beta type (Homo sapiens, UniProt P05771); test: Displacement of [3H]PDBu from protein kinase C Beta-C1A domain; summary of the method: as §1
[8] = target: T2, Protein kinase C delta type; test: Displacement of [3H]PDBu from protein kinase C Delta-C1B domain; summary of the method: as §1
[9] = target: T4, Protein kinase C alpha type; test: Displacement of [3H]PDBu from protein kinase C Alpha-C1B domain; summary of the method: as §1
[10] = target: T6, Protein kinase C gamma type (Homo sapiens, UniProt P05129); test: Displacement of [3H]PDBu from protein kinase C gamma-C1A domain; summary of the method: as §1
[11] = target: T1, Protein kinase C eta type; test: Displacement of [3H]PDBu from protein kinase C eta-C1B domain; summary of the method: as §1
[12] = target: T5, Protein kinase C beta type; test: Displacement of [3H]PDBu from protein kinase C Beta-C1B domain; summary of the method: as §1
[13] = target: T6, Protein kinase C gamma type; test: Displacement of [3H]-PDBu from protein kinase C gamma-C1B domain; summary of the method: as §1

Sequence of Protein kinase C theta type (Q04759 whole entry, the tested form may be a part): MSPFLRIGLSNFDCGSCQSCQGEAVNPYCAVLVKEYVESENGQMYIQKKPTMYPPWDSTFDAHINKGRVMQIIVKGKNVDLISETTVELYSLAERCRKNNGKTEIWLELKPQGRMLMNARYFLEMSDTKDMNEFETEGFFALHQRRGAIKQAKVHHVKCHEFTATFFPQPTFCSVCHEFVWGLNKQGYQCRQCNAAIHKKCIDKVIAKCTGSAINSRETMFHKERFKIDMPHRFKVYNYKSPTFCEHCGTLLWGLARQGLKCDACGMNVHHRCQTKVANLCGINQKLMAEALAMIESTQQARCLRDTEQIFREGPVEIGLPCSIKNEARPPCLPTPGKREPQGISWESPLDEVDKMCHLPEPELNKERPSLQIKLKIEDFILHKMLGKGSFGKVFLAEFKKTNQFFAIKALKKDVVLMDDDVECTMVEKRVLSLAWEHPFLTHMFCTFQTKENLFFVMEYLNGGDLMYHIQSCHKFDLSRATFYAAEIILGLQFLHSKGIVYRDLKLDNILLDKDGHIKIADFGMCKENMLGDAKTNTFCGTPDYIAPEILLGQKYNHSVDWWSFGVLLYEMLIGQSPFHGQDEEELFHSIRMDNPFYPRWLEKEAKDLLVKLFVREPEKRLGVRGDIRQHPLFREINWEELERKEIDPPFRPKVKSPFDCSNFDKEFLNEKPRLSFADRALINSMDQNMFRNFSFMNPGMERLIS
T2 sequence (Q05655 whole entry, the tested form may be a part): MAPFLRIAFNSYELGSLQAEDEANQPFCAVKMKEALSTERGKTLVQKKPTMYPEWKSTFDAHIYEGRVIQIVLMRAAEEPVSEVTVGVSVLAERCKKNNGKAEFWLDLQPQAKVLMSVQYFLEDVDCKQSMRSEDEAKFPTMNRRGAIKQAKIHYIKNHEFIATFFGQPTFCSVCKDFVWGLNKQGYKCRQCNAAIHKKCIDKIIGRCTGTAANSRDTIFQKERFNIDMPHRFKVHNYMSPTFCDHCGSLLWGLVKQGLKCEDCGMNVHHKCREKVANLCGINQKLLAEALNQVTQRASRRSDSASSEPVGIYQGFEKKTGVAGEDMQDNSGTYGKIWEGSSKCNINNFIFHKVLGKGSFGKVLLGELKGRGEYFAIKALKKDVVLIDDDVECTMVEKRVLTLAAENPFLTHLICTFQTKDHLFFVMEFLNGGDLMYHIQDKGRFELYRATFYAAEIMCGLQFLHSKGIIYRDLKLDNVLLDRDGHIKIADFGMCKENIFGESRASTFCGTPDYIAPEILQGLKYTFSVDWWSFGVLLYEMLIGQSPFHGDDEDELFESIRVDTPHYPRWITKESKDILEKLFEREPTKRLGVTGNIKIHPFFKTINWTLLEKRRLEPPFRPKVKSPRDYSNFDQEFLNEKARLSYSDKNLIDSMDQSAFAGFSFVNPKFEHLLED
T5 sequence (P05771 whole entry, the tested form may be a part): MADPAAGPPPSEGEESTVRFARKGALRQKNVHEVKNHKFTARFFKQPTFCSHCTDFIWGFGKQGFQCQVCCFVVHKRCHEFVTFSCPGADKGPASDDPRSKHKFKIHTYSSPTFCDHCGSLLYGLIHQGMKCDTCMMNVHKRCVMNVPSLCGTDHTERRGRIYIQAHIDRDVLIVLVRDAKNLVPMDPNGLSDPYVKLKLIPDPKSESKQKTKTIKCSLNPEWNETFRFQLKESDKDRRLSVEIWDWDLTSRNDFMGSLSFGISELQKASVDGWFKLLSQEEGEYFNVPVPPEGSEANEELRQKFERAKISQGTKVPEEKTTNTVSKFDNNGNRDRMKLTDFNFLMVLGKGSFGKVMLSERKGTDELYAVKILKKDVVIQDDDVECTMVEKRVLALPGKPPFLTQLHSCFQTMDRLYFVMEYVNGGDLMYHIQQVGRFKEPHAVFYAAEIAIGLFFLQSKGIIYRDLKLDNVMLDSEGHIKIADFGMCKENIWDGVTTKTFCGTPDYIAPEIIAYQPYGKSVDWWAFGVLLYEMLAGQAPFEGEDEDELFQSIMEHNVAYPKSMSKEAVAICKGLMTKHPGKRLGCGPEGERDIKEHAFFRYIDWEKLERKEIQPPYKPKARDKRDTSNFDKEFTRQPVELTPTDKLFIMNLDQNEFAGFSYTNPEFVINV
T1 sequence (P24723 whole entry, the tested form may be a part): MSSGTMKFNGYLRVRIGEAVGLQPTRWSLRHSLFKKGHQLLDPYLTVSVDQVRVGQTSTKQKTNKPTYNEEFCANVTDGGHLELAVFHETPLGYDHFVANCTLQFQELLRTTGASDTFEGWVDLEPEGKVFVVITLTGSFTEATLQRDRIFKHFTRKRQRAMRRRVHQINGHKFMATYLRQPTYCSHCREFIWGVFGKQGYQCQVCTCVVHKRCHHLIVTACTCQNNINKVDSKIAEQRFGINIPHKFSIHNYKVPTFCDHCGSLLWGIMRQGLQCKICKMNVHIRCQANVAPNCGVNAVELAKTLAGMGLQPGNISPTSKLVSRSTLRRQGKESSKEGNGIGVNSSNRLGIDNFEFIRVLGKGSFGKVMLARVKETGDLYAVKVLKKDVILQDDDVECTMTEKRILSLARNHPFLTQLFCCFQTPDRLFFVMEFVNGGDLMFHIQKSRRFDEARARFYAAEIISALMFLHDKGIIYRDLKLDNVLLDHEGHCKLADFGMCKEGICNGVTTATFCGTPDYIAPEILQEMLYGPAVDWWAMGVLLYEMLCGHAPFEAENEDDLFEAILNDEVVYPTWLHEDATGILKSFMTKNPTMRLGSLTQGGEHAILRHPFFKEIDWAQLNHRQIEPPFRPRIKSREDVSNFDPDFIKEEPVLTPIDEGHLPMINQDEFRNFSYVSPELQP

SMILES	Ki [1]	Ki [2]	Ki [3]	Ki [4]	Ki [5]	Ki [6]	Ki [7]	Ki [8]	Ki [9]	Ki [10]	Ki [11]	Ki [12]	Ki [13]
CCCCCCCCCCc1ccc2c(c1)N(C)[C@@H](C(C)C)C(=O)O[C@H](CO)C2	1590 nM	6150 nM	62 nM	83 nM	412 nM	4830 nM	1140 nM	149 nM	4050 nM	2360 nM	37 nM	610 nM	675 nM
CCCCCCCCCCCN1c2ccccc2C[C@@H](CO)OC(=O)[C@@H]1C(C)C	6330 nM	30300 nM	358 nM	411 nM	4580 nM	5360 nM	4690 nM	415 nM	> 10000 nM	5750 nM	189 nM	2070 nM	2820 nM
CCCCCCCCCCc1cccc2c1C[C@@H](CO)OC(=O)[C@H](C(C)C)N2C	4250 nM	> 10000 nM	167 nM	540 nM	870 nM	7880 nM	539 nM	92 nM	> 10000 nM	970 nM	111 nM	2690 nM	1720 nM
